Test results: ChEMBL document CHEMBL3407434, “Antivascular and anti-parasite activities of natural and hemisynthetic flavonoids from New Caledonian Gardenia species (Rubiaceae)” (Eur J Med Chem, 2015)

Experiments:
[1] = Cytotoxicity against rat L6 cells assessed as viable cells at 10 uM after 72 hrs by MTT assay relative to control; format: cell-based; settings: read-out: Activity
Procedure, shortened: (§1)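 L6 rat skeletal myoblasts, about 4 × 10^4 cells/well, dosed 24 h after seeding at 10 and 1 µM, in triplicate. After 72 h, MTT was added for 2 h, formazan was dissolved in detergent for 2 h at room temperature in the dark, and absorbance was read at 570 nm. Results are given as percent viable cells.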

[2] = Cytotoxicity against rat L6 cells assessed as viable cells at 1 uM after 72 hrs by MTT assay relative to control; format: cell-based; settings: read-out: Activity; procedure, shortened: as §1
B16 = experiment: Cytotoxicity against mouse B16 cells assessed as cell viability after 48 hrs by MTT assay; format: cell-based; settings: B16, 48 h
Procedure, shortened: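 B16 murine melanoma cells, 5000/well, treated 24 h after plating. Compounds were tested at 0.01 to 100 µM final (DMSO stock 2.5 mg/mL), in triplicate, for 48 h at 37 °C under 5% CO2.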

[3] = Antivascular activity in human EAhy926 cells assessed as concentration require to adopt rounding shape after 2 hrs by microscopic analysis; format: functional, EA.hy 926
Leishmania amazonensis = experiment: Leishmanicidal activity against promastigote stage of Leishmania amazonensis MHOM/BR/PH8 after 48 hrs by MTT assay; format: functional, organism-based; settings: MHOM/BR/PH8, 48 h
Procedure, shortened: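 L. amazonensis MHOM/BR/PH8 promastigotes in Schneider's medium with 20% heat-inactivated FCS, at 10^5 per well in log phase. MTT was added for 4 h at 37 °C, formazan dissolved in DMSO and read at 570 nm. Amphotericin B was the reference drug.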

Plasmodium falciparum [4] = experiment: Antiplasmodial activity against Plasmodium falciparum FcB1/Columbia infected in human red blood cells assessed as parasite growth inhibition at 10 uM after 48 hrs by [3H]-hypoxanthine incorporation assay relative to control; format: functional; settings: read-out: GI
Procedure, shortened: (§2)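 P. falciparum FcB1 (Colombia) grown in human red cells, in triplicate. Screened at 50 and 10 µM in 96-well plates for 48 h at 37 °C under reduced oxygen, then [3H]-hypoxanthine was added and incorporation counted. Counts per minute are given as percent of untreated controls.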

[5] = tested on: Trypanosoma brucei gambiense; experiment: Antitrypanosomal activity against Trypanosoma brucei gambiense Feo assessed as parasite growth inhibition at 50 uM after 72 hrs by fluorescence assay relative to control; format: functional; settings: read-out: GI
Procedure, shortened: (§3)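 Bloodstream-form T. b. gambiense Feo at 10^5 parasites/mL, screened at 50 and 10 µM in triplicate. Incubated 72 h at 37 °C under 5% CO2. Values are percent of untreated controls. Pentamidine served as positive control.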

[6] = tested on: Trypanosoma brucei gambiense; experiment: Antitrypanosomal activity against Trypanosoma brucei gambiense Feo assessed as parasite growth inhibition at 10 uM after 72 hrs by fluorescence assay relative to control; format: functional; settings: read-out: GI; procedure, shortened: as §3
Plasmodium falciparum [7] = experiment: Antiplasmodial activity against Plasmodium falciparum FcB1/Columbia infected in human red blood cells assessed as parasite growth inhibition after 48 hrs by [3H]-hypoxanthine incorporation assay; format: functional, organism-based
Procedure, shortened: as §2, with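 “controls. Selected compounds were then re-run at 100 to 0.195 µM, with IC50 taken from sigmoidal inhibition curves.” for “controls.”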

Tubulin (Homo sapiens) = Tubulin (Homo sapiens) (UniProt P68371+Q9H4B7+P0DPH7+P68366+Q13509+Q71U36+P04350+Q3ZCM7+P07437+P68363+Q9BQE3+Q6PEY2+Q13885+Q9BVA1+Q9BUF5); experiment: Inhibition of tubulin (unknown origin) polymerization at 30 uM preincubated for 45 mins followed by GTP addition measured after 2 hrs by fluorescence assay relative to control; format: protein-complex assay
Tubulin = experiment: Inhibition of tubulin (unknown origin) polymerization preincubated for 45 mins followed by GTP addition measured after 2 hrs by fluorescence assay; format: protein-complex assay, Homo sapiens
[8] = tested on: Trypanosoma brucei gambiense; experiment: Antitrypanosomal activity against Trypanosoma brucei gambiense Feo assessed as parasite growth inhibition after 72 hrs by fluorescence assay; format: functional, organism-based
Procedure, shortened: as §3, with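 “CO2. Resazurin (45 µM final) was added for 4 h at 37 °C, followed by 22 h at room temperature, and fluorescence read at ex 535/em 590 nm.” for “CO2.”, “controls. […]” for “controls.”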

| SMILES | viability at 72 h, 10 µM [1] [%] | viability at 72 h, 1 µM [2] [%] | IC50 (B16) [µM] | Activity [3] [µM] | IC50 (Leishmania amazonensis) [µM] | inhibition of growth at 10 µM (Plasmodium falciparum [4]) [%] | inhibition of growth at 50 µM [5] [%] | inhibition of growth at 10 µM [6] [%] | IC50 (Plasmodium falciparum [7]) [µM] | IC90 (Plasmodium falciparum [7]) [µM] | inhibition (Tubulin (Homo sapiens)) [%] | IC50 (Tubulin) [µM] | IC50 [8] [µM] |
| --- | --- | --- | --- | --- | --- | --- | --- | --- | --- | --- | --- | --- | --- |
| COc1cc(O)c2c(=O)c(OC)c(-c3ccc(O)cc3)oc2c1 [KUMATAKENIN] | 38.7 | 81.3 | 57.5 | 50 | 22.9 | 7.2 | 26.4 | 25.2 | – | – | – | – | – |
| COc1c(O)cc2oc(-c3ccc(O)cc3)c(OC)c(=O)c2c1O [3,6-DIMETHOXY KAEMPFEROL] | 73.5 | 86.2 | 74.1 | >100 | 8.07 | 0 | 88.8 | 40.7 | – | – | – | – | – |
| COc1ccc(-c2oc3cc(OC)cc(O)c3c(=O)c2OC)cc1 | 100 | 99.1 | > 100 | 100 | 33 | 3.9 | 19.9 | 4.6 | – | – | – | – | – |
| COc1ccc(-c2oc3cc(OC)c(OC)c(O)c3c(=O)c2OC)cc1 | 96.5 | 85.3 | > 100 | >100 | 14.8 | 0 | 8 | 18.3 | – | – | – | – | – |
| COc1ccc(/C=C\c2cc(OC)c(OC)c(OC)c2)cc1O [COMBRETASTATIN A4] | – | – | – | 0.27 | – | – | – | – | – | – | – | – | – |
| COc1c(-c2ccc(O)cc2)oc2cc(O)cc(O)c2c1=O [ISOKAEMPFERIDE] | 61 | 85 | 75.8 | >100 | 14.3 | 2.9 | 93.4 | 36.6 | – | – | – | – | – |
| COc1ccc(-c2oc3cc(OC)c(OC)c(OC)c3c(=O)c2OC)cc1 | 93.6 | 88.3 | > 100 | 50 | 37.2 | 0 | 24.9 | 29.4 | – | – | – | – | – |
| O=c1c(O)c(-c2ccc(O)cc2)oc2cc(O)cc(O)c12 [KAEMPFEROL] | 100 | 93.8 | 53.7 | >100 | 27.6 | 0 | 86.5 | 55.1 | – | – | – | – | – |
| CC(=O)Oc1ccc(-c2oc3cc(OC(C)=O)cc(O)c3c(=O)c2OC(C)=O)cc1 | 94.8 | 90.2 | 39.8 | >100 | 12.3 | 7.6 | 5.6 | 0 | – | – | – | – | – |
| C[C@@H]1[C@H](O)[C@@H](C)/C=C/C=C/C=C/C=C/C=C/C=C/C=C/[C@H](O[C@@H]2O[C@H](C)[C@@H](O)[C@H](N)[C@@H]2O)C[C@@H]2O[C@](O)(C[C@@H](O)C[C@@H](O)[C@H](O)CC[C@@H](O)C[C@@H](O)CC(=O)O[C@H]1C)C[C@H](O)[C@H]2C(=O)O [AMPHOTERICIN B] | – | – | – | – | 0.0725 | – | – | – | – | – | – | – | – |
| COc1cc(-c2oc3cc(OC)c(OC)c(OC)c3c(=O)c2OC)cc(OC)c1OC | 81.2 | 93.8 | > 100 | >100 | 31.6 | 35 | 72.4 | 25.9 | 5.8 | 10.8 | – | – | – |
| COc1ccc(-c2oc3cc(O)c(OC)c(O)c3c(=O)c2OC)cc1OC | 94.7 | 99.7 | 28.9 | 25 | 8.15 | 21.3 | 99.8 | 76.2 | – | – | 75.1 | 19.3 | – |
| COc1c(O)c(OC)c2oc(-c3ccc(O)cc3)c(OC)c(=O)c2c1O | 80.4 | 88.4 | > 100 | >100 | 27.3 | 0.6 | 50.7 | 14.6 | – | – | – | – | – |
| COc1cc(-c2oc3cc(O)c(OC)c(O)c3c(=O)c2OC)cc(OC)c1OC | 78.2 | 96.1 | 91.2 | 12.5 | 9.65 | 13.2 | 38.1 | 42.9 | – | – | 69.9 | 21.4 | – |
| COc1cc(-c2oc3cc(O)c(OC)c(O)c3c(=O)c2OC)cc(O)c1OC | 44.2 | 97.6 | 33.9 | 1.6 | 10.2 | 0 | 82.6 | 37.8 | – | – | 99 | 17.8 | – |
| N=C(N)c1ccc(OCCCCCOc2ccc(C(=N)N)cc2)cc1 [PENTAMIDINE] | – | – | – | – | – | – | – | – | – | – | – | – | 0.007 |
| COc1cc(-c2oc3cc(OC)c(OC)c(O)c3c(=O)c2OC)cc(OC)c1OC | 53.5 | 99.2 | 11.5 | >100 | 21.8 | 21.7 | 40.5 | 17.6 | – | – | – | – | – |
| COc1ccc(-c2oc3cc(O)c(OC)c(O)c3c(=O)c2OC)cc1 [SANTIN] | 40.8 | 90.9 | 45.7 | 12.5 | 63.1 | 0 | 83.1 | 33.2 | – | – | 100 | 5.7 | – |
